“Also recorded” adds a separate entry of the source.
Tests used:
AGS cells = assay: MTT cell viability assay, AGS; format: cell-based, human; settings: read-out: IC50 cell proliferation, AGS; 72 h, MTT
How it was run: (§1)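 Cells were seeded at 2000 per well, incubated overnight and exposed to test compound for 72 h. MTT was added for 4 h, formazan was dissolved in DMSO and absorbance was read at 570 nm. Viability was normalized to untreated wells, giving mean ± SEM of three trials. IC50 was calculated from relative survival.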

MKN-45 cells = assay: MTT cell viability assay, MKN-45; format: cell-based, human; settings: read-out: IC50 cell proliferation, MKN-45; 72 h, MTT
How it was run: as §1

TRPC6 = target: T1, TRPC6 (Mus musculus, UniProt Q61143); settings: read-out: IC50 TRPC6; nonselective TRPC6 antagonist; cited from earlier work
T1 sequence (Q61143 1-930): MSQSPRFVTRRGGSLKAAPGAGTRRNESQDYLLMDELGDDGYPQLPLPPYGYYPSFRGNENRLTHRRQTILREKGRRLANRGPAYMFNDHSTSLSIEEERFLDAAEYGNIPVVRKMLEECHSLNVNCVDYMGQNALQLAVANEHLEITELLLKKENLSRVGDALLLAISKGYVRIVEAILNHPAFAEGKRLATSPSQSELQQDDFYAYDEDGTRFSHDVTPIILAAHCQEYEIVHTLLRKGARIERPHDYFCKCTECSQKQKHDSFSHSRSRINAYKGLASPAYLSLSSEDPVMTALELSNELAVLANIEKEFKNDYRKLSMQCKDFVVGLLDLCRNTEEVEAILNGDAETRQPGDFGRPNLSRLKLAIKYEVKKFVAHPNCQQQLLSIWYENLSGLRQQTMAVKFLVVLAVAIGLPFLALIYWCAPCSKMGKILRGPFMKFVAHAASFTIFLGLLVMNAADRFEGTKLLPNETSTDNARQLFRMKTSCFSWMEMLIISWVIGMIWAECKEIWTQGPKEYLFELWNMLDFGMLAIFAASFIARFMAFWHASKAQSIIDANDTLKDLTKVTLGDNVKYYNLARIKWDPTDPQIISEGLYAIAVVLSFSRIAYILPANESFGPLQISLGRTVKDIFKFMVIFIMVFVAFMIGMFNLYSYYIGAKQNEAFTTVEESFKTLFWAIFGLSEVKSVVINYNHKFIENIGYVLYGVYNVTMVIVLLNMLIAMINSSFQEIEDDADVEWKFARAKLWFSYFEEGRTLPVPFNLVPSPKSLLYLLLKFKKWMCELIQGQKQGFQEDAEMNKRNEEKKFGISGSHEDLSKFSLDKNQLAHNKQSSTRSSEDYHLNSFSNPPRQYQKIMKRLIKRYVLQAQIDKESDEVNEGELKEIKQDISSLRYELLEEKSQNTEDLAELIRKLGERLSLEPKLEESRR

mouse TRPC6 = target: T2, mouse TRPC6 (Mus musculus, UniProt Q61143); assay: Fluorescence Ca2+ assay, inhibition of HDM-activated TRPC6 in HEK293 cells; format: cell-based; settings: HEK293 cells with stable expression of mouse TRPC6
T2 sequence (Q61143 1-930): T1 sequence (Q61143 1-930)
How it was run: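 HEK293 cells co-expressing mouse TRPC6 and the Gq/11-PLC-coupled M5 muscarinic receptor were loaded with Fluo-4. Cells were preincubated with test compound at various concentrations for 5 min, then HDM (10 μM) was added, and fluorescence was read in a microplate reader. Traces were expressed as ΔF over F0. IC50 came from a Hill fit of one experiment (N = 3).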

IC50 (AGS cells) [µM]	IC50 (MKN-45 cells) [µM]	SMILES	IC50 (TRPC6) [µM]	TRPC6 antagonistic potency (in words) (mouse TRPC6)
37	15.3	COc1ccc(CCCOC(Cn2ccnc2)c2ccc(OC)cc2)cc1 (stereo not shown) [SKF-96365, 1H-Imidazole, 1-[2-(4-methoxyphenyl)-2-[3-(4-methoxyphenyl)propoxy]ethyl], reference compound]	4.9	
		COc1cccc2sc(N(CCN(C)C)C(=O)c3ccc4ccccc4c3)nc12 [Compound 1r, N-(2-(dimethylamino)ethyl)-N-(4-methoxybenzo[d]thiazol-2-yl)-2-naphthamide]		No in vitro potency; also recorded: no antagonistic potency
